The list is not random: actives were taken first. Their share in the collection is about 2.1%.
CXCR6 block – inhibitors of human CXCR6 receptor. O00574. CHO-K1 PathHunter CXCR6 beta-arrestin, luminescence. inhibition, % at 20 µM. 0.36% of 360,000 active. AID 602244; in the data active = inhibition above about 34%, passing the limit was not always enough;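 note: antagonist mode with CXCL16 agonist at 10 nM final; 0% = 10 nM CXCL16 with DMSO and 100% = unstimulated wells without agonist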
CCR6 antagonist – antagonists of human CCR6 receptor. CHO-K1 CCR6 PathHunter beta-arrestin, luminescence, CCL20-stimulated. P51684. inhibition, % at 20 µM. 0.49% of 340,000 active. AID 493098;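 active = compounds whose inhibition of the agonist-driven luminescence signal at 20 µM reaches about 50%, limit read from the data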;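 note: cells stimulated with CCL20 at 14 nM final; plate controls were DMSO with CCL20 for no effect and DMSO without agonist for full effect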
APJ antagonist – antagonists of human APJ apelin receptor; CHO-K1 APJ beta-arrestin complementation, luminescence; inhibition, % at 20 µM; 0.32% of 330,000 active;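 active = inhibition above about 40% at 20 µM, limit read from the data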;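 note: cells challenged with 10 nM apelin-13 agonist together with compound; plate controls were apelin-13 plus DMSO wells for no effect and DMSO wells lacking apelin-13 for full effect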
Target sequence (P35414 whole entry, looked up): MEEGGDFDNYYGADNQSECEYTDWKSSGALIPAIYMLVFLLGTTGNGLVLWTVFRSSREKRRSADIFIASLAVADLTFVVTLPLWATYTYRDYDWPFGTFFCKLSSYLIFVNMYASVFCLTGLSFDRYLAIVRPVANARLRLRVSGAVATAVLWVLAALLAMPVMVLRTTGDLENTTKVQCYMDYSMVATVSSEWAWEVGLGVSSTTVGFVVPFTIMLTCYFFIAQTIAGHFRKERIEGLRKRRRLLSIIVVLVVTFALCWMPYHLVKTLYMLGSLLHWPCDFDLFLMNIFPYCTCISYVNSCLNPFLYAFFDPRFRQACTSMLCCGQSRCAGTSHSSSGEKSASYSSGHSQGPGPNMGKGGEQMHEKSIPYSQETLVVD
m5-HT2A agonist – agonists of mouse serotonin 5-HT2A receptor (HTR2A); P35363; CHO-K1 mHTR2A beta-arrestin complementation, luminescence; percent of 30 µM serotonin response; activation, % at 7.6 µM; 0.66% of 360,000 active;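 active = activation above a run cutoff, the mean activation of all tested compounds plus 3 SD, cut at about 14% in these data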;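 note: 0% = plate median of compound wells and 100% = 30 µM serotonin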
APJ agonist – APJ receptor agonism; CHO-K1 APJ PathHunter beta-arrestin, luminescence; 0% DMSO wells, 100% apelin; activation, % at 20 µM; 0.11% of 330,000 active; AID 2520;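 active = activation more than six SD over the plate average, tested at 20 µM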;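 note: 0% = DMSO alone and 100% = apelin-13 at 10 nM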
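Assay system – PathHunter CHO-K1 APJ (AGTRL-1) beta-arrestin reporter cells · Compound – one dose, 20 µM compound, 1% DMSO · Timing – compound 90 min 25 °C, reagent 1 h · Measured by – luminescence from split beta-galactosidase complementation, Galacton Star/Emerald II substrate · Measure – beta-arrestin recruitment to APJ as agonist activity, luminescent signal · Benchmarks – DMSO vs Apelin-13 10 nM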
EBI2 antag – EBI2 (human) antagonism | AID 651636 | P32249 | inhibition, % at 5 µM | 0.81% of 360,000 active | EBI2 beta-arrestin recruitment, luminescence, 7a,25-OHC stimulated; in the data active = inhibition above about 38%;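 note: enzyme fragment complementation signal reports receptor beta-arrestin coupling in cells; 0% = agonist plus DMSO wells and 100% = wells without agonist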
An asterisk follows results filed as active; nt = no result shown.

SMILES | CXCR6 block | CCR6 antagonist | APJ antagonist | m5-HT2A agonist | APJ agonist | EBI2 antag
Nc1nn(S(=O)(=O)c2ccccc2)cc1-c1ccc([N+](=O)[O-])cc1 | -11.4 | 11.6 | -63.2 | -1.6 | 9.9* | -17.3
COc1cc(/C=C2/SC(=S)N(Cc3ccccc3)C2=O)ccc1OCC(=O)O | -1.4 | 13.7 | -9.3 | 5.5 | -0.8 | 2.9
Cc1ccc(C2C3CN(C(C)C)CC=C3C(C#N)=C(N)C2(C#N)C#N)cc1 (stereo unspecified) | 52.7* | 59.8* | 36.1 | -5.0 | -11.0 | 22.1
Cc1cccc2c1c1ccc3c(c1n2C)C(=O)C=CC3=O | 43.7* | 88.9* | nt | 7.3 | nt | -2.9
Cc1cccc(NS(=O)(=O)c2ccc(NC(=O)CN(c3cc([N+](=O)[O-])ccc3C)S(C)(=O)=O)cc2)c1 | -1.8 | 3.4 | -0.1 | -1.9 | 1.1 | 85.5*
N#CC(C#N)=C1C=CC=CN1/C(=C\c1ccccc1)C(=O)c1cccs1 | 9.0 | 87.2* | 24.0 | 5.0 | -3.5 | -10.1
Cc1ccnc(NC(=S)N2CCN(c3cccc(C(F)(F)F)c3)CC2)c1 | 38.7 | 50.6* | 27.6 | 4.0 | -4.9 | -7.5
Cc1ccc(S(=O)(=O)N/N=C/c2cccc([N+](=O)[O-])c2)cc1 | 8.6 | 36.6 | 50.6* | 1.0 | -8.5 | -9.0
CC(=O)Nc1cccc(NC(=O)c2cc(-c3cccnc3)nc3ccc(Br)cc23)c1 | 3.9 | 8.9 | 2.0 | -1.7 | 6.1 | -26.9
COc1ccc(OC)c(S(=O)(=O)N2CCN(c3ccccc3)CC2)c1 | 5.7 | 5.9 | 23.1 | -0.1 | -4.5 | -5.5
C/C(=N/Nc1ccc([N+](=O)[O-])cc1)c1c[nH]c2ccccc12 | 38.2 | 70.4* | 37.1 | -0.8 | -9.3 | 34.7
Cc1ccc(OCC(=O)NNC(=S)NC(=O)c2cccs2)c(C)c1 | 37.2 | 55.4* | 9.9 | -3.3 | -6.6 | -8.5
COc1ccccc1N(C(C)=O)C1=C(Cl)C(=O)c2ccccc2C1=O | 96.5* | nt | nt | 0.5 | nt | 2.8
Cc1ccc(CNC(=S)Nc2cc(C(=O)O)ccc2C)cc1 | -0.3 | -7.2 | 8.5 | 2.2 | -0.5 | 4.5
O=C(Cn1c(N2CCN(c3ccccc3)CC2)nc2ccccc21)c1ccccc1 | 25.5 | 50.3* | 23.3 | -1.3 | -1.5 | 10.4
O=C1/C(=C\c2ccccc2)CN(C(=O)CCN2CCCCC2)C/C1=C/c1ccccc1 | 66.4* | 81.9* | nt | -9.6 | nt | 52.3*
O=C(N/N=C\c1cc(Cl)ccc1O)c1ccc(S(=O)(=O)N2CCCCC2)cc1 | -5.0 | 16.4 | -12.8 | 0.0 | 0.9 | 48.7*
NC(=S)N/N=C/c1ccccc1 | -0.9 | -6.3 | 3.2 | 1.4 | -1.7 | -1.7
CCOC(=O)N1CCC(n2c(=S)[nH]c3cc(OCC)c(OCC)cc3c2=O)CC1 | -3.5 | 7.3 | 12.3 | 3.5 | -1.6 | 59.6*
CCOc1cc2[nH]c(=S)n(C3CC3)c(=O)c2cc1OCC | -0.1 | -2.4 | 15.6 | 1.7 | -0.3 | -1.6
C=CCN1C=C/C(=C\C=C(C#N)C#N)c2ccccc21 | 45.5* | 73.6* | 70.1* | -7.2 | -15.5 | 26.2
O=C(COc1cccc2cccnc12)N/N=C/c1ccccc1O | -3.6 | 4.6 | -20.0 | -2.5 | 11.0 | 7.0
O=C(N/N=C/c1cc(Cl)cc(Cl)c1O)c1ccncc1 | 3.3 | -14.4 | -8.8 | -18.9 | 0.2 | 68.0*
CC(C)c1nc(C#N)c(NCCCn2ccnc2)o1 | 1.1 | 11.6 | 1.8 | 3.9 | -1.1 | -8.0
Cc1cccc(NC(=O)CSCC(=O)N(C)Cc2ccc3c(c2)OCCO3)c1 | -2.7 | 15.4 | nt | 1.9 | nt | 1.7
CNC(=O)C[C@H]1C(=O)N(c2ccc(Br)cc2)C[C@@H]1CSC | -7.9 | nt | nt | 0.2 | nt | -1.6
COc1ccc(CCN2C(=O)C=CC2=O)cc1OC | 93.1* | 109.2* | nt | -5.6 | nt | 7.7
CC1CCN(CCCCOc2ccc(Br)cc2)CC1 | -6.2 | 4.1 | 15.2 | -5.0 | -3.1 | -3.1
